Data reported in ChEMBL document CHEMBL4513216, “Probing the Open Global Health Chemical Diversity Library for Multistage-Active Starting Points for Next-Generation Antimalarials” (ACS Infect Dis, 2020).

Test: Toxicity liver stage against HepG2, at 10uM
Format: cell-based
Set-up: test concentration 10 uM, cell line HepG2-A16-CD81EGFP
Details: human, HepG2-A16-CD81EGFP cells; read-out: INHIBITION
Summary of the method: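 Uninfected HepG2-A16-CD81EGFP cells, 3 × 10^3 per well, 1536-well, plated on prespotted compound at 10 μM final, parasite-free screening media added to match infected plates; puromycin 10 μM positive, DMSO 0.5% negative; run in parallel with 48 h PbLuc assay at 37 °C, 5% CO2; viability by CellTiter-Glo luminescence, normalized to controls.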

Row | Compound | cytotoxicity at 10 µM
1 | CC(C)CN1C[C@@H]2OCC(=O)N(Cc3nccn3C)[C@@H]2C1 | 0.174%
2 | O[C@@H]1C[C@@H](c2nc(-c3ccccc3)no2)N(Cc2cccnc2)C1 | 3.69%
3 | CC(=O)N1CCC(N2CCOC[C@H]2c2nc(-c3ccccc3)c[nH]2)CC1 | 1.74%
4 | COC(=O)[C@@H]1Cc2ncn(C)c2CN1S(=O)(=O)c1ccc(C)cc1 | 2.08%
5 | CN1CC[C@H](N(Cc2ccccc2)C2COC2)C[C@H](O)C1 | 4.27%
6 | CC(C)CN1CC(O)CN(C(=O)c2cccc(C(F)(F)F)c2)CC1=O (stereo unspecified) | -7.08%
7 | O=C(NCCN1CCOCC1)c1nc2ccccc2c(=O)[nH]1 | 11.3%
8 | CS(=O)(=O)N1CCc2ccc(=O)n(CC3CCOCC3)c2CC1 | 6.4%
9 | CN(Cc1cccnc1)CC1CC12CCN(Cc1nccs1)CC2 (stereo unspecified) | 10.2%
10 | O=C(c1ccc(F)cc1)N1C[C@@H]2CN(c3ncccn3)C[C@@H]2C1 | 7.98%
11 | CC(=O)N1C[C@H]2CCCN(c3ncc(C)cn3)[C@H]2C1 | 9.52%
12 | CCS(=O)(=O)N1CCN(C(=O)C(C)C)CC2(CC(=O)N(C)C2)C1 (stereo unspecified) | 8.4%
13 | Cn1cnnc1S(=O)(=O)C1CCN(S(=O)(=O)C2CC2)CC1 | -9.99%
14 | Cc1c(NC(=O)c2cccc(Br)c2)c(C(=O)N(C)C)nn1C | 2.35%
15 | O=C(CCc1cccnc1)N1CCCCC1c1ccn2ccnc2n1 (stereo unspecified) | -4.28%
16 | CNc1cncc(C2CCCN2Cc2cccc(C)n2)n1 (stereo unspecified) | -8.3%
17 | CO[C@H]1CCN(C(=O)c2ccc3oc(C)cc3c2)C[C@@]12CCCO2 | 25.9%
18 | Cn1nc(C2CCNC2)c2c(C(=O)NC3CC3)cc(C3CC3)nc21 (stereo unspecified) | 13.9%
19 | CN(Cc1cc(Br)c2c(c1)OCO2)Cc1cscn1 | -12.2%
20 | Cc1ccc(S(=O)(=O)Cc2nsc(N(C)C)n2)c(C)c1 | -25.2%
21 | O=C(c1ccccc1O)N1CCn2c(nnc2C(F)(F)F)C1 | 14.6%

Row | Compound | cytotoxicity at 10 µM
22 | Cc1noc(CCCC(=O)N2CCN(C)CC2c2ccccc2)n1 (stereo unspecified) | -6.73%
23 | COc1cccc(C2CCCN2C(=O)NCCCn2cccn2)c1 (stereo unspecified) | 15.5%
24 | Cc1cc2n(n1)CC(CNC1CCN(CCc3ccccc3)CC1)CN2 (stereo unspecified) | 2.7%
25 | CCNC(=O)N(CCCO)C1CCCc2ccccc21 (stereo unspecified) | -11%
26 | CC(C)c1noc(C(C)N2CCN(c3ccc(C#N)cn3)CC2)n1 (stereo unspecified) | -2.57%
27 | O=C(c1n[nH]c(=O)c2ccccc12)N1CCCC1Cn1cccn1 (stereo unspecified) | -0.743%
28 | COc1cc2c(cc1OC)S(=O)(=O)N(Cc1ccc(C)cc1)C2=O | 8.74%
29 | CC(=O)Nc1ccc(/C=C/c2ncc(C(=O)O)s2)cc1 | -3.54%
30 | CC1CCCN(C(=O)c2ncncc2Cl)C1 (stereo unspecified) | 8.43%
31 | O=C(Cn1cc(Cl)cn1)N1CCNC1=O | -13.2%
32 | CCC1(CNCc2ncc[nH]2)CCCC1 | -3.09%
33 | Cc1cccc(CNc2nnc(C(C)C)o2)c1 | 12.2%
34 | Cc1cnc(C(=O)N2C[C@H](N3CCOCC3)[C@@H]3OCCC[C@@H]32)cn1 | -107%
35 | CCOC1COC2(CCN(S(=O)(=O)c3ccc(F)cc3)CC2)C1 (stereo unspecified) | -109%
36 | Cn1ccnc1SCCNC(=O)Cn1cnc2ccccc2c1=O | -20.7%
37 | CCCN1CCCC2(CCN(C(=O)CCCn3cncn3)C2)C1=O (stereo unspecified) | -1.84%
38 | OC1(CNCCCN2CCCc3ccccc32)CNCCOC1 (stereo unspecified) | 13.2%
39 | OC1(CN2CCCC2)CCCN(Cc2cnc(-c3ccccc3)nc2)C1 (stereo unspecified) | -11.9%
40 | CCOc1ccc(CN2CCN(CCOC)[C@@H]3CS(=O)(=O)C[C@@H]32)cc1 | -1.25%
41 | CCCn1cc(C(=O)NCCc2ccncc2)c(C)n1 | 11.2%
42 | Cc1nc(CN2CCCC(CCc3ccccc3C(F)(F)F)C2)no1 (stereo unspecified) | 2.79%

Row | Compound | cytotoxicity at 10 µM
43 | NCc1cn(CC2CCCN(C(=O)NCc3ccc(Cl)cc3)C2)nn1 (stereo unspecified) | -22%
44 | COC[C@@]12CC[C@@H](N3CCOCC3)C[C@H]1CCN(c1ncccc1C)C2 | -1.33%
45 | COc1ccc(OC)c(-n2cnnc2CN)c1 | -4.4%
46 | O=C(NCC1CCCO1)Nc1nnc(C(F)(F)F)s1 (stereo unspecified) | 1.72%
47 | COc1ccccc1OCCCc1cc(C#N)ccn1 | -11.5%
48 | Cc1cc(C)n(CC(C)NCc2nc(-c3cccnc3)no2)n1 (stereo unspecified) | 0.107%
49 | Cc1nn(C)c(C)c1-c1cc(-c2cc(CC(=O)O)cs2)nc(N)c1C#N | 0.701%
50 | CCc1ncc(C(=O)N2CCN(c3cnn(C)c(=O)c3)CC2)cn1 | -8.3%
51 | Cc1cccc(N2CCN(C(=O)CCc3c(C)noc3Cl)CC2)c1 | -9.73%
52 | CCc1noc(C)c1C(=O)N1CCCC1Cn1cccn1 (stereo unspecified) | -3.04%
53 | O=C1COc2cc(C(=O)NS(=O)(=O)c3ccc(F)cc3)ccc2N1 | -8.47%
54 | CCN(CC1CCOC1)C(=O)c1ccccc1S(C)(=O)=O (stereo unspecified) | -0.945%
55 | CC(C)n1cc(CN2CCCN(C(=O)COC3CCCC3)CC2)cn1 | -15.5%
56 | CCN(Cc1ccc2c(c1)OCCO2)C(=O)NC(C)Cn1cccn1 (stereo unspecified) | -10.6%
57 | COc1cc(CNc2cc(N3CCCC3CO)ncn2)ccn1 (stereo unspecified) | -28.5%
58 | O=C1NCC(C(=O)Nc2ncc(Cc3ccccc3)s2)N1 (stereo unspecified) | 5.92%
59 | CC(C(=O)NCc1ccc(N2CCCC2)nc1)S(C)(=O)=O (stereo unspecified) | -13.4%
60 | COc1ccc(CCCNCc2c(C)nn(C)c2N(C)C)cc1OC | -19.2%
61 | c1cnn(CC2CN(Cc3nc(-c4ccoc4)no3)CCO2)c1 (stereo unspecified) | -23.8%
62 | COc1cc(CNC(=O)c2c(C)noc2C(C)C)ccn1 | -7.9%
63 | COc1cccc(S(=O)(=O)NC(=O)COc2c(C)cccc2C)c1 | -5.84%

Row | Compound | cytotoxicity at 10 µM
64 | CCN(Cc1ccc2c(c1)OCCO2)S(=O)(=O)N(C)C(C)C | -9.21%
65 | O=C(Cc1ccc2c(c1)CCC2)NCCNc1ncccn1 | -3.93%
66 | CCc1ccc(S(=O)(=O)Nc2cc(OC)c(OC)cc2C(=O)O)s1 | -7.22%
67 | Cc1ccc(-c2nc(CN3CCc4c(ncn4C)C3)cs2)o1 | -11.3%
68 | CC(C)c1cc(CNC(=O)N2CCC(Cc3cnn(C)c3)C2)on1 (stereo unspecified) | -10.9%
69 | CC(=O)N1CCCN(C(=O)CCc2c(C)noc2C)CC1 | -6.38%
70 | Cc1cc(C)n(C2CN(CC(O)c3ccc4c(c3)OCO4)C2)n1 (stereo unspecified) | -15.7%
71 | O=C(NCc1ccc(-n2cncn2)nc1)c1ccoc1 | -2.38%
72 | Cc1cccc(CCC(=O)N2CCCC(c3cc(C(N)=O)[nH]n3)C2)c1 (stereo unspecified) | -7.1%
73 | Cn1ccc(C(=O)NCc2cccc(N3CCCCC3=O)c2)cc1=O | -6.68%
74 | Cc1ccc(CN2CC[C@H]3CO[C@H](CN4CCN(C)CC4)[C@H]3C2)o1 | -118%
75 | Cn1nccc1-c1nnn2c1COCC(CNC1CCOCC1)C2 (stereo unspecified) | -103%
76 | Cc1ccc(Oc2cc(CN)ccn2)cc1C | -0.578%
77 | NCC1[C@H]2CN(Cc3ccccc3F)C[C@@H]12 (stereo partly specified) | -7.52%
78 | CCS(=O)(=O)N1CCC2(CC1)CN(c1cccnc1)C(=O)CO2 | -109%
79 | Fc1ccc(CN2CCCn3cnc(COCC4CC4)c3C2)cc1 | 7.43%
80 | O=C1NCC[C@]12CN(Cc1nccs1)C[C@H]2c1ccccc1 | 11%
81 | CSCCCN1C[C@@H]2CC[C@H]1CN(Cc1[nH]cnc1C)C2 | 1.2%
